The source made the active and inactive calls. No cut-off for these calls is given here.
Key:
NCI-H460 = assay: Growth inhibition of human NCI-H460 cells; format: functional
NCI-H522 = assay: Growth inhibition of human NCI-H522 cells; format: functional
COLO 205 = assay: Growth inhibition of human COLO205 cells; format: functional
HT-29 = assay: Growth inhibition of human HT-29 cells; format: functional
KM12 = assay: Growth inhibition of human KM12 cells; format: functional
SF-268 = assay: Growth inhibition of human SF268 cells; format: functional
[1] = Growth inhibition of human SF295 cells; format: functional; conditions: SF-295
[2] = Growth inhibition of human SF539 cells; format: functional
U-251 = assay: Growth inhibition of human U251 cells; format: functional
[3] = Growth inhibition of human LOXIMVI cells; format: functional; conditions: LOX IMVI
Malme-3M = assay: Growth inhibition of human MALME-3M cells; format: functional
M14 = assay: Growth inhibition of human M14 cells; format: functional
SK-MEL-2 = assay: Growth inhibition of human SK-MEL-2 cells; format: functional
SK-MEL-5 = assay: Growth inhibition of human SK-MEL-5 cells; format: functional
[4] = Growth inhibition of human UACC257 cells; format: functional; conditions: UACC-257
[5] = Growth inhibition of human OVCAR3 cells; format: functional; conditions: OVCAR-3
[6] = Growth inhibition of human OVCAR4 cells; format: functional
[7] = Growth inhibition of human OVCAR8 cells; format: functional
SK-OV-3 = assay: Growth inhibition of human SKOV3 cells; format: functional
786-0 = assay: Growth inhibition of human 786-0 cells; format: functional
ACHN = assay: Growth inhibition of human ACHN cells; format: functional
[8] = Growth inhibition of human RXF393 cells; format: functional
PC-3 = assay: Growth inhibition of human PC3 cells; format: functional
MCF7 = assay: Growth inhibition of human MCF7 cells; format: functional
T47D = assay: Growth inhibition of human T47D cells; format: functional
[9] = target: Proteasome Macropain subunit (Homo sapiens) (UniProt P49721); assay: Inhibition of trypsin-like activity of 20S proteasome in human erythrocytes using Boc-Leu-Arg-Arg-AMC as substrate by fluorescence assay; format: cell-based
Outline: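 Human 20S proteasome 0.0025 mg/mL at 30 °C in 50 mM Tris pH 7.4, 50 mM NaCl, 0.5 mM EDTA, 0.03% SDS, 7.5% DMSO. Varied inhibitor concentrations; AMC release monitored continuously for 10 min, ex 380/em 460 nm. Ki derived from progress-curve IC50 fit.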

Chymotrypsinogen A = Chymotrypsinogen A (Bos taurus, UniProt P00766); assay: Inhibition of bovine pancreatic alpha-chymotrypsin using Suc-Leu-Leu-Val-Tyr-AMC as substrate by fluorescence assay; conditions: read-out: Ki
Outline: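 Enzyme incubated at 20 °C in 50 mM Tris pH 8.0, 100 mM NaCl, 5 mM EDTA, 7.5% DMSO with varied inhibitor concentrations. Substrate hydrolysis followed for 10 min. Ki from progress curves; mean of three determinations.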

[10] = Cytotoxicity against human leukemia cells assessed as cell growth at 10 uM relative to control; format: functional; conditions: read-out: Activity
Outline: (§1)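 Single-concentration screen against a panel of human cancer cell lines. Each value is the mean percent growth across the cell lines of that tumour subpanel.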

[11] = Cytotoxicity against human NSCLC cells assessed as cell growth at 10 uM relative to control; format: functional; conditions: read-out: Activity; outline: as §1
[12] = Cytotoxicity against human colon cancer cells assessed as cell growth at 10 uM relative to control; format: functional; conditions: Cancer cell lines, read-out: Activity; outline: as §1
[13] = Cytotoxicity against human ovarian cancer cells assessed as cell growth at 10 uM relative to control; format: functional; conditions: Cancer cell lines, read-out: Activity; outline: as §1
[14] = Cytotoxicity against human renal cancer cells assessed as cell growth at 10 uM relative to control; format: functional; conditions: Cancer cell lines, read-out: Activity; outline: as §1
[15] = Cytotoxicity against human prostate cancer cells assessed as cell growth at 10 uM relative to control; format: functional; conditions: Cancer cell lines, read-out: Activity; outline: as §1
[16] = Cytotoxicity against human breast cancer cells assessed as cell growth at 10 uM relative to control; format: functional; conditions: Cancer cell lines, read-out: Activity; outline: as §1
CCRF-CEM = assay: Growth inhibition of human CCRF-CEM cells; format: functional
HL-60(TB) = assay: Growth inhibition of human HL-60(TB) cells; format: functional; conditions: read-out: LC50 (the source's name)
K562 = assay: Growth inhibition of human K562 cells; format: functional
[17] = Growth inhibition of human MOLT4 cells; format: functional
RPMI-8226 = assay: Growth inhibition of human RPMI8226 cells; format: functional
HOP-62 = assay: Growth inhibition of human HOP62 cells; format: functional
NCI-H23 = assay: Growth inhibition of human NCI-H23 cells; format: functional
[18] = read-out: LC50 (the source's name)

Sequence of Proteasome Macropain subunit (Homo sapiens) (P49721 whole entry): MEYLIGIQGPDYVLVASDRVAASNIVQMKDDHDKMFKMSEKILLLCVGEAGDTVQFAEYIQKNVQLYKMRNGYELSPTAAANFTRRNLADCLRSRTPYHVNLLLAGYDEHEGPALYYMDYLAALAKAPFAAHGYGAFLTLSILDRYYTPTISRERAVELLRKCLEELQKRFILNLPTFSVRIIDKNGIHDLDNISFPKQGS

SMILES: CC(C)C[C@H](NC(=O)CCn1ccc2ccc(Br)cc2c1=O)B(O)O
- GI50 (NCI-H460): 3.18 µM
- LC50 (NCI-H460): > 100 µM
- TGI (NCI-H460): > 100 µM
- GI50 (NCI-H522): 0.3 µM
- LC50 (NCI-H522): > 100 µM
- TGI (NCI-H522): 2.25 µM
- GI50 (COLO 205): 0.85 µM
- TGI (COLO 205): > 100 µM
- CC50 (COLO 205; [18]): > 100 µM
- GI50 (HT-29): 0.45 µM
- LC50 (HT-29): > 100 µM
- TGI (HT-29): > 100 µM
- GI50 (KM12): 1.33 µM
- LC50 (KM12): > 100 µM
- TGI (KM12): 4.38 µM
- GI50 (SF-268): 0.7 µM
- LC50 (SF-268): > 100 µM
- TGI (SF-268): 3.85 µM
- GI50 [1]: 0.58 µM
- LC50 [1]: 75.5 µM
- TGI [1]: 4.51 µM
- GI50 ([2]; SF-539): 0.21 µM
- TGI ([2]; SF-539): 0.6 µM
- CC50 ([2]; SF-539, read-out: LC50 (the source's name)): > 100 µM
- GI50 (U-251): 1.18 µM
- TGI (U-251): > 100 µM
- CC50 (U-251; [18]): > 100 µM
- GI50 [3]: 0.22 µM
- TGI [3]: 0.61 µM
- GI50 (Malme-3M): 0.68 µM
- TGI (Malme-3M): 7.95 µM
- CC50 (Malme-3M; [18]): > 100 µM
- GI50 (M14): 0.36 µM
- LC50 (concentration killing 50% of cells) (M14): > 100 µM
- TGI (M14): 3.88 µM
- GI50 (SK-MEL-2): 0.46 µM
- LC50 (SK-MEL-2): > 100 µM
- TGI (SK-MEL-2): 4.56 µM
- GI50 (SK-MEL-5): 0.37 µM
- LC50 (concentration killing 50% of cells) (SK-MEL-5): 82.5 µM
- TGI (SK-MEL-5): 3.11 µM
- GI50 [4]: 0.73 µM
- TGI [4]: 2.86 µM
- GI50 [5]: 0.33 µM
- LC50 (concentration killing 50% of cells) [5]: 10.6 µM
- TGI [5]: 1.21 µM
- GI50 ([6]; OVCAR-4): 2.06 µM
- TGI ([6]; OVCAR-4): > 100 µM
- CC50 ([6]; OVCAR-4, read-out: LC50 (the source's name)): > 100 µM
- GI50 ([7]; OVCAR-8): 3.64 µM
- TGI ([7]; OVCAR-8): > 100 µM
- CC50 ([7]; OVCAR-8, read-out: LC50 (the source's name)): > 100 µM
- GI50 (SK-OV-3): 2.36 µM
- LC50 (SK-OV-3): > 100 µM
- TGI (SK-OV-3): 71.5 µM
- GI50 (786-0): 0.82 µM
- TGI (786-0): > 100 µM
- CC50 (786-0; [18]): > 100 µM
- GI50 (ACHN): 0.41 µM
- TGI (ACHN): > 100 µM
- CC50 (ACHN; [18]): > 100 µM
- GI50 ([8]; RXF 393): 0.28 µM
- TGI ([8]; RXF 393): 0.88 µM
- CC50 ([8]; RXF 393, read-out: LC50 (the source's name)): 5.39 µM
- GI50 (PC-3): 4.19 µM
- TGI (PC-3): > 100 µM
- CC50 (PC-3; [18]): > 100 µM
- GI50 (MCF7): 0.39 µM
- TGI (MCF7): > 100 µM
- CC50 (MCF7; [18]): > 100 µM
- GI50 (T47D): 0.78 µM
- TGI (T47D): 6.09 µM
- CC50 (T47D; [18]): > 100 µM
- inhibition [9]: inactive
- Ki (Chymotrypsinogen A): 23.7 µM
- growth at 10 µM [10]: 0.02%
- growth at 10 µM [11]: 8.79%
- growth at 10 µM [12]: 4.45%
- growth at 10 µM [13]: 38.8%
- growth at 10 µM [14]: -4%
- growth at 10 µM [15]: 34.5%
- growth at 10 µM [16]: 2.31%
- GI50 (CCRF-CEM): 0.43 µM
- TGI (CCRF-CEM): > 100 µM
- CC50 (CCRF-CEM; [18]): > 100 µM
- CC50 (HL-60(TB)): > 100 µM
- GI50 (K562): 1.08 µM
- TGI (K562): > 100 µM
- CC50 (K562; [18]): > 100 µM
- GI50 ([17]; MOLT-4): 0.31 µM
- TGI ([17]; MOLT-4): > 100 µM
- CC50 ([17]; MOLT-4, read-out: LC50 (the source's name)): > 100 µM
- GI50 (RPMI-8226): 0.32 µM
- TGI (RPMI-8226): > 100 µM
- CC50 (RPMI-8226; [18]): > 100 µM
- GI50 (HOP-62): 2.63 µM
- TGI (HOP-62): 9.29 µM
- CC50 (HOP-62; [18]): > 100 µM
- GI50 (NCI-H23): 1.59 µM
- TGI (NCI-H23): > 100 µM
- CC50 (NCI-H23; [18]): > 100 µM

Reference: ChEMBL document CHEMBL3286129, “Optimization of peptidomimetic boronates bearing a P3 bicyclic scaffold as proteasome inhibitors” (Eur J Med Chem, 2014)
